Assay results as given in ChEMBL document CHEMBL1123921, “Quinolonecarboxylic acids. 2. Synthesis and antibacterial evaluation of 7-oxo-2,3-dihydro-7H-pyrido[1,2,3-de][1,4]benzothiazine-6-carboxylic acids” (J Med Chem, 1987).
Converted amounts (≈) assume the structure as drawn.

Assays:
Type in all cases: functional
Pseudomonas aeruginosa = assay: In vitro antibacterial activity against clinical isolates of Pseudomonas aeruginosa 2437 (gram negative) by agar dilution assay.
How it was run: (§1)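 Agar dilution on Isosensitest agar; compound incorporated by twofold serial dilution. Overnight broth cultures delivered by multipoint inoculator at 10⁵ CFU per point. Plates read after 18 h at 37 °C. MIC taken as the lowest concentration giving complete growth inhibition.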

Klebsiella pneumoniae = assay: In vitro antibacterial activity against clinical isolates of Klebsiella pneumoniae-4 (gram negative) by agar dilution assay.; how it was run: as §1
Staphylococcus aureus = assay: In vitro antibacterial activity against clinical isolates of Staphylococcus aureus 18773 (gram-positive) by agar dilution assay.; how it was run: as §1
Enterobacter cloacae = assay: In vitro antibacterial activity against clinical isolates of Enterobacter cloacae 041 (gram negative) by agar dilution assay.; how it was run: as §1
Morganella morganii = assay: In vitro antibacterial activity against clinical isolates of Proteus morganii 27 (gram negative) by agar dilution assay.; how it was run: as §1
Escherichia coli = assay: In vitro antibacterial activity against clinical isolates of Escherichia coli 15 (gram negative) by agar dilution assay.; how it was run: as §1

Structure (SMILES)	MIC (Pseudomonas aeruginosa) [µg/mL]	MIC (Klebsiella pneumoniae) [µg/mL]	MIC (Staphylococcus aureus) [µg/mL]	MIC (Enterobacter cloacae) [µg/mL]	MIC (Morganella morganii) [µg/mL]	MIC (Escherichia coli) [µg/mL]
CCOC(=O)N1CCN(c2c(F)cc3c(=O)c(C(=O)O)cn4c3c2SCC4)CC1	> 50	6.25 (≈ 14.8 µM)	0.39 (≈ 0.925 µM)	6.25 (≈ 14.8 µM)	> 50	6.25 (≈ 14.8 µM)
O=C(O)c1cn2c3c(cc(F)cc3c1=O)SCC2	50 (≈ 188 µM)	3.12 (≈ 11.8 µM)	6.25 (≈ 23.6 µM)	6.25 (≈ 23.6 µM)	3.12 (≈ 11.8 µM)	0.78 (≈ 2.94 µM)
O=C(O)c1cn2c3c(c(N4CCSCC4)c(F)cc3c1=O)SCC2	> 50	1.56 (≈ 4.26 µM)	0.78 (≈ 2.13 µM)	1.56 (≈ 4.26 µM)	6.25 (≈ 17.1 µM)	3.12 (≈ 8.51 µM)
O=C(O)c1cn2c3c(cc(N4CCCC4)cc3c1=O)SCC2	100 (≈ 316 µM)		50 (≈ 158 µM)			50 (≈ 158 µM)
O=C(O)c1cn2c3c(c(N4CCNCC4)c(F)cc3c1=O)SCC2	12.5 (≈ 35.8 µM)	< 0.39	0.78 (≈ 2.23 µM)	< 0.39	1.56 (≈ 4.46 µM)	0.39 (≈ 1.12 µM)
O=C(O)c1cn2c3c(cc(F)c(N4CCNCC4)c3c1=O)SCC2	> 100	> 100	> 100	> 100	> 100	> 100
O=C(O)c1cn2c3c(c(Cl)c(Cl)cc3c1=O)SCC2	> 50	12.5 (≈ 39.5 µM)	0.78 (≈ 2.47 µM)	> 50	1.56 (≈ 4.93 µM)	> 50
O=C(O)c1cn2c3c(c(Cl)c(N4CCNCC4)cc3c1=O)SCC2	> 50	> 50	> 50	> 50	> 50	> 50
O=C(O)c1cn2c3c(c(Cl)c(F)cc3c1=O)[S+]([O-])CC2 (stereo not given)	> 100	> 100	> 100	> 100	> 100	> 100
O=C(O)c1cn2c3c(cc(N4CCCC4)c(Cl)c3c1=O)SCC2	> 100	> 100	100 (≈ 285 µM)		> 100	> 100
O=C(O)c1cn2c3c(c(Cl)c(N4CCOCC4)cc3c1=O)SCC2	6.25 (≈ 17 µM)	> 50	> 50	> 50	> 50	6.25 (≈ 17 µM)
O=C(O)c1cn2c3c(ccc(C(F)(F)F)c3c1=O)SCC2	100 (≈ 317 µM)	> 50	> 50	> 50	> 50	> 50
O=C(O)c1cn2c3c(c(N4CCCC4)c(F)cc3c1=O)[S+]([O-])CC2 (stereo not given)	> 50	25 (≈ 71.4 µM)	12.5 (≈ 35.7 µM)	50 (≈ 143 µM)	> 50	12.5 (≈ 35.7 µM)
O=C(O)c1cn2c3c(cccc3c1=O)S(=O)(=O)CC2	100 (≈ 358 µM)	> 100	> 100	> 100	> 100	100 (≈ 358 µM)
O=C(O)c1cn2c3c(cc(N4CCNCC4)cc3c1=O)SCC2	50 (≈ 151 µM)	50 (≈ 151 µM)	> 50	50 (≈ 151 µM)	50 (≈ 151 µM)	> 50
CN1CCN(c2cc3c(=O)c(C(=O)O)cn4c3c(c2Cl)SCC4)CC1	6.25 (≈ 16.5 µM)	> 50	> 50	> 50	> 50	> 50
CCn1cc(C(=O)O)c(=O)c2cc(F)c(N3CCNCC3)cc21 [NORFLOXACIN]	1.56 (≈ 4.89 µM)	0.19 (≈ 0.595 µM)	0.19 (≈ 0.595 µM)	0.39 (≈ 1.22 µM)	0.78 (≈ 2.44 µM)	0.19 (≈ 0.595 µM)
CC1COc2c(N3CCN(C)CC3)c(F)cc3c(=O)c(C(=O)O)cn1c23 (stereo not given) [OFLOXACIN]	1.56 (≈ 4.32 µM)	0.39 (≈ 1.08 µM)	0.19 (≈ 0.526 µM)	0.19 (≈ 0.526 µM)	0.78 (≈ 2.16 µM)	0.19 (≈ 0.526 µM)
CCn1cc(C(=O)O)c(=O)c2cnc(N3CCNCC3)nc21 [PIPEMIDIC ACID]	> 25	0.78 (≈ 2.57 µM)	3.12 (≈ 10.3 µM)	0.78 (≈ 2.57 µM)	3.12 (≈ 10.3 µM)	0.39 (≈ 1.29 µM)
